Laboratory results taken from ChEMBL document CHEMBL1124464, “Peripherally acting enkephalin analogues. 2. Polar tri- and tetrapeptides” (1989).

Tests used:
Assay type in all cases: functional
Mus musculus [1] = organism: Mus musculus; test: Dose ratio in the presence and absence of the peripheral opioid antagonist in N-methyl-nalorphine in AA writhing mice
Procedure, shortened: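 Acetic acid (0.6%, ip) writhing in male TFW mice; N-methylnalorphine 11.5 mg kg-1 ip 20 min before subcutaneous agonist. Writhes counted 5 min from 15 min post-irritant. Dose ratio taken as the shift between parallel regression lines with and without antagonist.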

Mus musculus [2] = test: Antinociceptive activity of subcutaneously administered compound in acetic acid (AA) induced writhing mice; conditions: sc
Procedure, shortened: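 Male TFW mice, groups of five to six, given drug subcutaneously (10 mL kg-1), then ip acetic acid 0.6% at 25 mL kg-1. Writhes counted for 5 min beginning 15 min after acetic acid. ED50 = dose reducing writhes 50% versus vehicle, by linear regression.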

Cavia porcellus = organism: Cavia porcellus; test: Inhibition of electrically induced contractions on the guinea pig ileum; conditions: read-out: ED50 (the source's name)
Procedure, shortened: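 Guinea pig ileum contractions evoked by coaxial stimulation at 0.1 Hz, 0.5-ms pulses, supramaximal voltage, recorded isometrically; dose-response curves built with 15-min washout between doses.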

Mus musculus [3] = test: Antinociceptive activity of perorally administered compound (20 mg) in phenyl-p-benzoquinone induced writhing mice
Procedure, shortened: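 Female CD1 mice (Charles River), groups of five to six, dosed orally by blunt intragastric needle (10 mL kg-1) 30 min before ip PBQ at 2.5 mg kg-1. Abdominal constrictions/hind-limb extensions were counted over 2.5 min starting 10 min after PBQ. ED50 is the dose halving writhes versus vehicle, estimated by linear regression.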

Mus musculus [4] = test: Antinociceptive activity of subcutaneously administered compound in phenyl-p-benzoquinone induced writhing mice
Procedure, shortened: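 Groups of five to six female CD1 mice given drug subcutaneously (10 mL kg-1) 30 min before ip phenyl-p-benzoquinone 2.5 mg kg-1. Writhes (abdominal constrictions/hind-limb extensions) counted over 2.5 min from 10 min post-PBQ. ED50, the dose giving 50% fewer writhes than vehicle, from linear regression.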

Mus musculus [5] = test: Antinociceptive activity in the hot plate test (central activity) in rodents, when compound administered subcutaneously; conditions: sc
Procedure, shortened: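 Male CFLP mice, groups of five to six, placed on a copper surface held at 55 °C; latency to paw licking/shaking or jumping recorded, 30-s cut-off. Drug given subcutaneously at 10 mL kg-1. ED50 = dose doubling response latency versus vehicle, by parallel-line probit analysis.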

Mus musculus [6] = test: Antinociceptive activity in the hot plate test (central activity) in rodents, when compound administered subcutaneously at 50 mg
Procedure, shortened: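 Male CFLP mice (Hacking and Churchill), groups of five to six, dosed sc at 10 mL kg-1 and placed on a copper surface held at 55 °C. Signs of discomfort (paw licking/shaking, jumping) were scored, with a 30-s cut-off. ED50 is the dose doubling response latency versus vehicle, estimated by parallel-line probit analysis.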

Mus musculus [7] = test: Antinociceptive activity of perorally administered compound in phenyl-p-benzoquinone induced writhing mice; conditions: po
Procedure, shortened: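 Female CD1 mice, groups of five to six, dosed orally by blunt intragastric needle (10 mL kg-1) 30 min before ip phenyl-p-benzoquinone 2.5 mg kg-1. Abdominal constrictions/hind-limb extensions counted over 2.5 min starting 10 min after PBQ. ED50 = dose halving writhes versus vehicle, by linear regression.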

[8] = Mus musculus, sc, read-out: ED50

| SMILES | Ratio (Mus musculus [1]) | ED50 (Mus musculus [2]) [mg/kg] | EC50 (Cavia porcellus) [nM] | Inhibition (Mus musculus [3]) [%] | ED50 (Mus musculus [4]; [8]) [mg/kg] | ED50 (Mus musculus [5]) [mg/kg] | Inhibition (Mus musculus [6]) [%] | ED50 (Mus musculus [7]) [mg/kg] | ED50 (Mus musculus [4]) [mg/kg] |
| --- | --- | --- | --- | --- | --- | --- | --- | --- | --- |
| CC(=O)O.CN(C(=O)CNC(=O)[C@@H](CCCN=C(N)N)NC(=O)[C@@H](N)Cc1ccc(O)cc1)[C@@H](Cc1ccc([N+](=O)[O-])cc1)C(N)=O | 2.5 | 0.25 | 36.5 |  |  |  |  |  |  |
| CC(=O)O.CCN(Cc1ccccc1F)C(=O)CNC(=O)[C@@H](CCCN=C(N)N)NC(=O)[C@H](Cc1ccc(O)cc1)N=C(N)N | 7.8 | 0.81 | 20.6 | 16 | 0.43 | 14.6 |  |  |  |
| CC(=O)O.CCN(CCc1ccc([N+](=O)[O-])s1)C(=O)CNC(=O)[C@@H](CCCN=C(N)N)NC(=O)[C@H](Cc1ccc(O)cc1)N=C(N)N |  |  | 25.2 | 7 | 2 |  |  |  |  |
| CC(=O)O.CCN(Cc1ccc([N+](=O)[O-])cc1)C(=O)CNC(=O)[C@@H](CCCN=C(N)N)NC(=O)[C@H](Cc1ccc(O)cc1)N=C(N)N | 4.6 | 0.9 | 470 |  | 7.8 |  |  |  |  |
| CC(=O)O.CCN(CCc1cccc2ccccc12)C(=O)CNC(=O)[C@@H](CCCN=C(N)N)NC(=O)[C@@H](N)Cc1ccc(O)cc1 |  |  | 75.9 | 31 | 1.4 |  | 0 |  |  |
| CC(=O)O.CCN(C(=O)CNC(=O)[C@@H](CCCN=C(N)N)NC(=O)[C@@H](N)Cc1ccc(O)cc1)[C@@H](Cc1ccc([N+](=O)[O-])cc1)C(N)=O | 3.4 | 0.05 | 5.2 |  | 0.06 | 0.54 |  | 13.9 |  |
| CC(=O)O.CCN(Cc1ccc(F)cc1)C(=O)CNC(=O)[C@@H](CCCN=C(N)N)NC(=O)[C@H](Cc1ccc(O)cc1)N=C(N)N | 6.4 | 0.32 | 46 | 12 |  |  | 0 |  | 1.7 |
| CC(=O)O.CCN(C(=O)CNC(=O)[C@@H](CCCN=C(N)N)NC(=O)[C@@H](N)Cc1ccc(O)cc1)[C@@H](Cc1cccc(F)c1)C(N)=O | 2.2 | 0.04 | 25 |  | 0.08 | 1.7 |  |  |  |
| CC(=O)O.CCN(Cc1ccccc1[N+](=O)[O-])C(=O)CNC(=O)[C@@H](CCCN=C(N)N)NC(=O)[C@H](Cc1ccc(O)cc1)N=C(N)N | 11 | 1.1 | 244 | 14 | 4 |  | 0 |  |  |
| CC(=O)O.CCN(CCc1ccco1)C(=O)CNC(=O)[C@@H](CCCN=C(N)N)NC(=O)[C@H](Cc1ccc(O)cc1)N=C(N)N |  |  | 10.9 | 10 | 0.32 |  |  |  |  |
| CCN(CCc1ccccn1)C(=O)CNC(=O)[C@@H](CCCN=C(N)N)NC(=O)[C@@H](N)Cc1ccc(O)cc1 |  |  | 510 |  |  |  |  |  |  |
| CC(=O)O.CCN(C(=O)CNC(=O)[C@@H](CCCN=C(N)N)NC(=O)[C@@H](N)Cc1ccc(O)cc1)[C@@H](Cc1ccccc1F)C(N)=O | 3.9 | 0.0009 | 0.39 |  | 0.15 | 1.95 |  | 5.9 |  |
| CC(=O)O.CCN(CCc1ccc(F)cc1)C(=O)CNC(=O)[C@@H](CCCN=C(N)N)NC(=O)[C@@H](N)Cc1ccc(O)cc1 | 4.5 | 0.14 | 20.5 |  | 1.6 | 12.3 |  | 30.8 |  |
| CC(=O)O.CCN(CCc1cccs1)C(=O)CNC(=O)[C@@H](CCCN=C(N)N)NC(=O)[C@H](Cc1ccc(O)cc1)N=C(N)N |  |  | 9.3 | 15 | 0.44 | 22.9 |  |  |  |
| CC(=O)O.CCN(CCc1ccc([N+](=O)[O-])s1)C(=O)CNC(=O)[C@@H](CCCN=C(N)N)NC(=O)[C@@H](N)Cc1ccc(O)cc1 | 6.2 | 1.7 | 217 |  |  |  |  |  |  |
| CC(=O)O.CCN(Cc1ccc(-c2ccccc2)cc1)C(=O)CNC(=O)[C@@H](CCCN=C(N)N)NC(=O)[C@H](Cc1ccc(O)cc1)N=C(N)N |  |  | 324 | 0 | 2.3 |  |  |  |  |
| CC(=O)O.CCN(CCc1ccccc1[N+](=O)[O-])C(=O)CNC(=O)[C@@H](CCCN=C(N)N)NC(=O)[C@H](Cc1ccc(O)cc1)N=C(N)N | 8.6 | 0.03 | 1.2 |  | 1.1 | 52.9 |  | 76.1 |  |

| SMILES | Ratio (Mus musculus [1]) | ED50 (Mus musculus [2]) [mg/kg] | EC50 (Cavia porcellus) [nM] | Inhibition (Mus musculus [3]) [%] | ED50 (Mus musculus [4]; [8]) [mg/kg] | ED50 (Mus musculus [5]) [mg/kg] | Inhibition (Mus musculus [6]) [%] | ED50 (Mus musculus [7]) [mg/kg] | ED50 (Mus musculus [4]) [mg/kg] |
| --- | --- | --- | --- | --- | --- | --- | --- | --- | --- |
| CC(=O)O.CCN(Cc1ccccc1F)C(=O)CNC(=O)[C@@H](CCCN=C(N)N)NC(=O)[C@@H](N)Cc1ccc(O)cc1 | 8 | 1.1 | 325 |  | 31.1 |  | 0 |  |  |
| CCN(CCc1sccc1[N+](=O)[O-])C(=O)CNC(=O)[C@@H](CCCN=C(N)N)NC(=O)[C@@H](N)Cc1ccc(O)cc1 |  |  | 146 |  |  |  |  |  |  |
| CC(=O)O.CCN(CCc1ccc([N+](=O)[O-])cc1)C(=O)CNC(=O)[C@@H](CCSC)NC(=O)[C@@H](N)Cc1ccc(O)cc1 | 1.1 | 0.87 | 41 |  |  |  |  |  |  |
| CC(=O)O.CCN(CCc1ccc([N+](=O)[O-])cc1)C(=O)CNC(=O)[C@@H](CCCN=C(N)N)NC(=O)[C@H](Cc1ccc(O)cc1)N=C(N)N | 9.6 | 0.15 | 30.4 |  | 0.24 | 19.2 |  | 10 |  |
| CC(=O)O.CCN(C(=O)CNC(=O)[C@@H](CCCN=C(N)N)NC(=O)[C@H](Cc1ccc(O)cc1)N=C(N)N)[C@@H](Cc1ccc(F)cc1)C(N)=O | 6.5 | 0.002 | 0.09 |  | 0.04 | 0.9 |  | 25.6 |  |
| NC(N)=NCCC[C@@H](NC(=O)[C@@H](N)Cc1ccc(O)cc1)C(=O)NCCSCCc1ccc([N+](=O)[O-])cc1 |  |  | 42000 |  |  |  |  |  |  |
| CCN(Cc1c(F)c(F)c(F)c(F)c1F)C(=O)CNC(=O)[C@@H](CCCN=C(N)N)NC(=O)[C@@H](N)Cc1ccc(O)cc1 |  |  | 820 |  |  |  |  |  |  |
| CC(=O)O.CCN(CCc1ccc(C#N)cc1)C(=O)CNC(=O)[C@@H](CCCN=C(N)N)NC(=O)[C@@H](N)Cc1ccc(O)cc1 | 1.4 | 2.2 | 1800 |  |  |  |  |  |  |
| CC(=O)O.CCN(C(=O)CNC(=O)[C@@H](CCCN=C(N)N)NC(=O)[C@H](Cc1ccc(O)cc1)N=C(N)N)[C@@H](Cc1ccc([N+](=O)[O-])cc1)C(N)=O | 5.1 | 0.009 | 3.9 |  | 0.005 | 0.34 |  | 1.9 |  |
| CC(=O)O.CCN(C(=O)CNC(=O)[C@@H](CCSC)NC(=O)[C@@H](N)Cc1ccc(O)cc1)[C@@H](Cc1ccc([N+](=O)[O-])cc1)C(N)=O | 0.8 | 0.0015 | 1.2 |  |  |  |  |  |  |
| CC(=O)O.CCN(C(=O)CNC(=O)[C@@H](CCCN=C(N)N)NC(=O)[C@@H](N)Cc1ccc(O)cc1)[C@@H](Cc1ccc(F)cc1)C(N)=O | 2.3 | 0.0006 | 2.2 |  | 0.13 | 1.6 |  | 7.9 |  |
| CC(=O)O.CCN(C(=O)CNC(=O)[C@@H](CCCN=C(N)N)NC(=O)[C@@H](N)Cc1ccc(O)cc1)[C@@H](Cc1ccc(Cl)c(Cl)c1)C(N)=O | 9.7 | 0.008 | 0.79 |  | 1.79 | 38.2 |  | 29.2 |  |
| CC(=O)O.CCN(C(=O)CNC(=O)[C@@H](CCCN=C(N)N)NC(=O)[C@@H](N)Cc1ccc(O)cc1)[C@@H](Cc1ccc(C(F)(F)F)cc1)C(N)=O | 2.9 | 0.13 | 6.25 |  |  | 16.9 |  |  |  |
| CC(=O)O.CCN(CCc1ccc(F)cc1)C(=O)CNC(=O)[C@@H](CCCN=C(N)N)NC(=O)[C@H](Cc1ccc(O)cc1)N=C(N)N | 2.4 | 0.02 | 6.8 |  | 0.08 | 20 |  | 5.3 |  |
| CC(=O)O.CCN(C(=O)CNC(=O)[C@@H](CCCN=C(N)N)NC(=O)[C@@H](N)Cc1ccc(O)cc1)[C@@H](Cc1ccc(Cl)cc1)C(N)=O | 1.3 | 0.03 | 0.64 |  |  |  |  |  |  |
| CC(=O)O.CCN(CCc1cccc2ccccc12)C(=O)CNC(=O)[C@@H](CCCN=C(N)N)NC(=O)[C@H](Cc1ccc(O)cc1)N=C(N)N |  |  | 30 | 0 | 1.4 |  | 0 |  |  |
